The values below come from ChEMBL document CHEMBL1157789, “Design, synthesis and SAR of phenylamino-substituted 5,11-dihydro-dibenzo[a,d]cyclohepten-10-ones and 11H-dibenzo[b,f]oxepin-10-ones as p38 MAP kinase inhibitors” (Bioorg Med Chem Lett, 2010).

Test [1] in a line: Inhibition of p38 assessed as rate of ATF-2 phosphorylation at 10 uM by immunosorbent non-radioactive enzyme assay. The essentials: (§1)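 p38α MAP kinase ELISA-type (immunosorbent, non-radioactive) assay. Enzyme was incubated with ATP at 100 µM, ATF-2 as substrate, and test compound at 10^-5 to 10^-8 M. Activity was read as the rate of ATF-2 phosphorylation. SB203580 served as the reference inhibitor.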

For test [2], the target named is RAC-alpha serine/threonine-protein kinase (Homo sapiens) (UniProt P31749). In words: Inhibition of AKT1 at 10 uM.
RAC-alpha serine/threonine-protein kinase (Homo sapiens), sequence (P31749 whole entry): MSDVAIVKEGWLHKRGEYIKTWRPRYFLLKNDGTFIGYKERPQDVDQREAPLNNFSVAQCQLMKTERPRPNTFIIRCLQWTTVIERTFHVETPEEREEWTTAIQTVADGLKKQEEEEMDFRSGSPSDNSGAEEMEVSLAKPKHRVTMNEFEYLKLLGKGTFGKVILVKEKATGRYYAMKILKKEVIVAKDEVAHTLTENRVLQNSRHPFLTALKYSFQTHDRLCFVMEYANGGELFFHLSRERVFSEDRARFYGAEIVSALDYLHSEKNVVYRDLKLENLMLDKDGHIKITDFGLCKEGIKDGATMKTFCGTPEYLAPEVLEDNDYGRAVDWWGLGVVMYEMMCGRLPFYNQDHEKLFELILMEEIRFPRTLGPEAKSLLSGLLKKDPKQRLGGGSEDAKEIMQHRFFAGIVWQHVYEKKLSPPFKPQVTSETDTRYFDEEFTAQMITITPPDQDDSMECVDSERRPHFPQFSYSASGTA
The target of test [3] is T1, NUAK family SNF1-like kinase 1 (Homo sapiens) (UniProt O60285).
T1 sequence (whole entry): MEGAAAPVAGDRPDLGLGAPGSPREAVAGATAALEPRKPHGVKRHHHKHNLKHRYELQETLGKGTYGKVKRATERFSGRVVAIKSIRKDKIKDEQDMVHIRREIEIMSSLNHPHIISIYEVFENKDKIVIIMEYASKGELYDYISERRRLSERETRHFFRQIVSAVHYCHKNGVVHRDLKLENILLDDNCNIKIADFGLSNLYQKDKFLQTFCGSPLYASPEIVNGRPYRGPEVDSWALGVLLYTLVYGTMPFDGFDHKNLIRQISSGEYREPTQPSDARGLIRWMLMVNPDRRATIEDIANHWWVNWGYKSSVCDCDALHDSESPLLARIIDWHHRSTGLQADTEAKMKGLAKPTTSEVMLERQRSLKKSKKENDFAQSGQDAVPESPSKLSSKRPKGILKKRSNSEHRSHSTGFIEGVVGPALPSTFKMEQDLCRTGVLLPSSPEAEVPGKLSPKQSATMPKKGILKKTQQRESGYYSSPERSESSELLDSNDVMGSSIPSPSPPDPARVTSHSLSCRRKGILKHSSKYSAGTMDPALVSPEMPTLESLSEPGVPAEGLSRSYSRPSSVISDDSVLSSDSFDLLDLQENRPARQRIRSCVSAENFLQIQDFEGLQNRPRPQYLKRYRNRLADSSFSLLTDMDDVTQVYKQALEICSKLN
As to the kind of experiment: Inhibition of ARK5 at 10 uM.

In test [4] the target is Aurora kinase B (Homo sapiens) (UniProt Q96GD4). As to the kind of experiment: Inhibition of Aurora B at 10 uM.
Test [5] has as its target Tyrosine-protein kinase receptor UFO (Homo sapiens) (UniProt P30530). As to the kind of experiment: Inhibition of AXL at 10 uM.
Test [6] deals with Serine/threonine-protein kinase B-raf (Homo sapiens), P15056 [V600E]. As to the kind of experiment: Inhibition of B-Raf V600E mutant at 10 uM.
Test [7] deals with Casein kinase II subunit alpha (Homo sapiens) (UniProt P68400). In words: Inhibition of CK2alpha1 at 10 uM.
Casein kinase II subunit alpha (Homo sapiens), sequence (P68400 whole entry, looked up): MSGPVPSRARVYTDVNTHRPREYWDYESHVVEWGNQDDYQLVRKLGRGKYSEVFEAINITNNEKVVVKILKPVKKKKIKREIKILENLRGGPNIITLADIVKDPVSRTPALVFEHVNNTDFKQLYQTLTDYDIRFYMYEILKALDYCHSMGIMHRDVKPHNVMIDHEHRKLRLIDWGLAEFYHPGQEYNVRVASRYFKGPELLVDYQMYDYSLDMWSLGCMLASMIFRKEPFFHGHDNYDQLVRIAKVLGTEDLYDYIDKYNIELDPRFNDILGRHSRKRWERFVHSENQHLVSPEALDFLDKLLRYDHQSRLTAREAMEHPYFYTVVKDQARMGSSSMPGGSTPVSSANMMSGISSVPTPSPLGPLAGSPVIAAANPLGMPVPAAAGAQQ
For test [8], the target named is Focal adhesion kinase 1 (Homo sapiens) (UniProt Q05397). As to the kind of experiment: Inhibition of FAK at 10 uM.
Test [9] has as its target Insulin-like growth factor 1 receptor (Homo sapiens) (UniProt P08069). As to the kind of experiment: Inhibition of IGF1R at 10 uM.
Test [10] deals with Insulin receptor (Homo sapiens) (UniProt P06213). In words: Inhibition of INSR at 10 uM.
Insulin receptor (Homo sapiens), sequence (P06213 28-758 limits assumed): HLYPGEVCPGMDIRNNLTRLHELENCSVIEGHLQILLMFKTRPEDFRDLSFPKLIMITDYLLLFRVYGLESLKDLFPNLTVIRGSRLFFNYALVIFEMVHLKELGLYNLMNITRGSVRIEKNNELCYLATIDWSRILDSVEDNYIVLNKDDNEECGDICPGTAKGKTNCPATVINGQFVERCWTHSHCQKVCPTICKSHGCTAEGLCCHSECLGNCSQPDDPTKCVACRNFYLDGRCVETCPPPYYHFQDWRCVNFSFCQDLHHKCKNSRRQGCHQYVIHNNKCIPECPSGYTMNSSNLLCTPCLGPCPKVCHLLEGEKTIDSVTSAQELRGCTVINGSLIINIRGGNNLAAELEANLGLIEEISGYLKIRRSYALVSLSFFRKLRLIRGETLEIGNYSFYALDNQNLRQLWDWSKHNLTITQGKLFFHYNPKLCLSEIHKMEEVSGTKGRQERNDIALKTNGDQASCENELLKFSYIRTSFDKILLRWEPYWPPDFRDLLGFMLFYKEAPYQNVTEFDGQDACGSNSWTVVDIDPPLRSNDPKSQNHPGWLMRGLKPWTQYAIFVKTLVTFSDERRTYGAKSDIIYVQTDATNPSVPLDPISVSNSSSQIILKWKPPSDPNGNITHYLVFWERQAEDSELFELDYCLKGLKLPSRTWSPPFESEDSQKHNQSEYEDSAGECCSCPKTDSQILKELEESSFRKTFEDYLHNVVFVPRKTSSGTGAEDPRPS
Insulin receptor (Homo sapiens), sequence (P06213 763-1382 limits assumed): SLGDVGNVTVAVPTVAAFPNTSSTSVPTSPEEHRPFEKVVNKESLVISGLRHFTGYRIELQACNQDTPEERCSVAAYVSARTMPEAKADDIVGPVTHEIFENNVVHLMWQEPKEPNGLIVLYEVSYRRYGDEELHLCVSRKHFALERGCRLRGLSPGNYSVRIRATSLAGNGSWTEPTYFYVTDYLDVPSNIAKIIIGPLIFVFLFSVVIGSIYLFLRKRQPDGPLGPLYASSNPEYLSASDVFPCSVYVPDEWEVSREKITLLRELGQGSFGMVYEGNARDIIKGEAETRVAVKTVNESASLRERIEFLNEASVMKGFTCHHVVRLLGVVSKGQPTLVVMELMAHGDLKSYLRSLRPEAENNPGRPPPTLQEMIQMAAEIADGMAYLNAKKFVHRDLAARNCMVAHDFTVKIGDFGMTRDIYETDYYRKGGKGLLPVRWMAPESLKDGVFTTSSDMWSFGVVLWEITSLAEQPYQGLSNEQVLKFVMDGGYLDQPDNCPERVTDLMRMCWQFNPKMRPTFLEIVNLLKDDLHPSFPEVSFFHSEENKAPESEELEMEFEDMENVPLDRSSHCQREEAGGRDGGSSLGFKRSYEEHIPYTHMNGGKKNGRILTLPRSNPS
Test [11] has as its target Hepatocyte growth factor receptor (Homo sapiens) (UniProt P08581). As to the kind of experiment: Inhibition of MET at 10 uM.
The target of test [12] is Serine/threonine-protein kinase PLK1 (Homo sapiens) (UniProt P53350). As to the kind of experiment: Inhibition of PLK1 at 10 uM.
Serine/threonine-protein kinase PLK1 (Homo sapiens), sequence (P53350 whole entry): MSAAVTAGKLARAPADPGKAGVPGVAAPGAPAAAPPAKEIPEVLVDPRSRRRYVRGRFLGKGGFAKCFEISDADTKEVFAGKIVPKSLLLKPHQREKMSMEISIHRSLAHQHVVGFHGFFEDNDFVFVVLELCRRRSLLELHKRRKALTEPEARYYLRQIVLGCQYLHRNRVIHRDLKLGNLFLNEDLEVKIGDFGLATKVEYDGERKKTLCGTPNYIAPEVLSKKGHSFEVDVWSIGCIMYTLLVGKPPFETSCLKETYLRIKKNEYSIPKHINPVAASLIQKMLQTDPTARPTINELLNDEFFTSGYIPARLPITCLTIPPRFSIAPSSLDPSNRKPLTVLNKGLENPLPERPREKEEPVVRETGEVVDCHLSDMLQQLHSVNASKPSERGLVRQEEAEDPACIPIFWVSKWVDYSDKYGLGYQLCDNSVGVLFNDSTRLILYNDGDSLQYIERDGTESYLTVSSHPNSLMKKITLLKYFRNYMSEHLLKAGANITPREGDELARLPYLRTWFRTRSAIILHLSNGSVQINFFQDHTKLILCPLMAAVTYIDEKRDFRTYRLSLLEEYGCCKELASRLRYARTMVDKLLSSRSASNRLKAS
The target in test [13] is Serine/threonine-protein kinase N1 (Homo sapiens) (UniProt Q16512). In words: Inhibition of PRK1 at 10 uM.
The target of test [14] is T2, Serine/threonine-protein kinase PLK4 (Homo sapiens) (UniProt O00444).
T2 sequence (whole entry): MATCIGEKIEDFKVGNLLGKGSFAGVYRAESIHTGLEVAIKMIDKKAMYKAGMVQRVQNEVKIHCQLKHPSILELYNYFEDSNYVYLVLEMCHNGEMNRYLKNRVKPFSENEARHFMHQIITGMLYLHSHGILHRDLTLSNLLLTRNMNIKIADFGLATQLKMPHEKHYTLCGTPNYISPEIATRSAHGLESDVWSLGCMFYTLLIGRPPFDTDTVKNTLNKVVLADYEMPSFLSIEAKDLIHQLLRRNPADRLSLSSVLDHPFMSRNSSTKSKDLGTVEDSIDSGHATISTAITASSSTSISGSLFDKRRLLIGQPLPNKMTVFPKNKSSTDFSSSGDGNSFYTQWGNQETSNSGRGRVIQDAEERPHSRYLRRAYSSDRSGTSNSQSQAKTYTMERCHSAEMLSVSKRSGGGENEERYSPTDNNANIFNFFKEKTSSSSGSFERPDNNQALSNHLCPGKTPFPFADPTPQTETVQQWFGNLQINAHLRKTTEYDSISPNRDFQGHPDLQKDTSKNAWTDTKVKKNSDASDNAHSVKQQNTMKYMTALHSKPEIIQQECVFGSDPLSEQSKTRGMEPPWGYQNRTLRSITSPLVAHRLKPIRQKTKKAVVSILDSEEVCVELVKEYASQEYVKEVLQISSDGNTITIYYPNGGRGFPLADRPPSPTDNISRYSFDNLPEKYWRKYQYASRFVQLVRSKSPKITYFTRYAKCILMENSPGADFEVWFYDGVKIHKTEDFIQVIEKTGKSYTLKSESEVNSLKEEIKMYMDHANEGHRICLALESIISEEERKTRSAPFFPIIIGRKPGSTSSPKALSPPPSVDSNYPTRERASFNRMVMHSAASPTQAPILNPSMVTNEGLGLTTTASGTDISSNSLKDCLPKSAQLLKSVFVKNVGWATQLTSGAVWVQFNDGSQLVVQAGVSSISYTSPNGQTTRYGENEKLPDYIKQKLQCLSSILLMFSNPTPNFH
In words: Inhibition of SAK at 10 uM.

For test [15], the target named is Proto-oncogene tyrosine-protein kinase Src (Homo sapiens) (UniProt P12931). As to the kind of experiment: Inhibition of SRC at 10 uM.
Proto-oncogene tyrosine-protein kinase Src (Homo sapiens), sequence (P12931 2-536 limits assumed): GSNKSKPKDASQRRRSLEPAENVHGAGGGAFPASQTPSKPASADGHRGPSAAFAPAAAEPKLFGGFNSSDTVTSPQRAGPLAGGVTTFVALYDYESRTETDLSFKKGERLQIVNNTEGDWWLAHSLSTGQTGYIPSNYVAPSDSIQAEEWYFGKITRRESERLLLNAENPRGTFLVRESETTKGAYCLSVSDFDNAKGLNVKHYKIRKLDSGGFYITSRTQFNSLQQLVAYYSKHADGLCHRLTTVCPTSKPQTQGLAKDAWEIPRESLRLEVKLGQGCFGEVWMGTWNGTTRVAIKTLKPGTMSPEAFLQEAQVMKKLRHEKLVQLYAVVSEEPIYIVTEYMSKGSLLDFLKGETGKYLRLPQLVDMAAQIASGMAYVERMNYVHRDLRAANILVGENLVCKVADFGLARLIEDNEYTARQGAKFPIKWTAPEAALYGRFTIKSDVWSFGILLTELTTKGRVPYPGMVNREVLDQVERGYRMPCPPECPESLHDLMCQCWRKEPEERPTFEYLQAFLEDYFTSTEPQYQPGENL
In test [16] the target is BDNF/NT-3 growth factors receptor (Homo sapiens) (UniProt Q16620). In words: Inhibition of TRKB at 10 uM.
BDNF/NT-3 growth factors receptor (Homo sapiens), sequence (Q16620 32-822 limits assumed): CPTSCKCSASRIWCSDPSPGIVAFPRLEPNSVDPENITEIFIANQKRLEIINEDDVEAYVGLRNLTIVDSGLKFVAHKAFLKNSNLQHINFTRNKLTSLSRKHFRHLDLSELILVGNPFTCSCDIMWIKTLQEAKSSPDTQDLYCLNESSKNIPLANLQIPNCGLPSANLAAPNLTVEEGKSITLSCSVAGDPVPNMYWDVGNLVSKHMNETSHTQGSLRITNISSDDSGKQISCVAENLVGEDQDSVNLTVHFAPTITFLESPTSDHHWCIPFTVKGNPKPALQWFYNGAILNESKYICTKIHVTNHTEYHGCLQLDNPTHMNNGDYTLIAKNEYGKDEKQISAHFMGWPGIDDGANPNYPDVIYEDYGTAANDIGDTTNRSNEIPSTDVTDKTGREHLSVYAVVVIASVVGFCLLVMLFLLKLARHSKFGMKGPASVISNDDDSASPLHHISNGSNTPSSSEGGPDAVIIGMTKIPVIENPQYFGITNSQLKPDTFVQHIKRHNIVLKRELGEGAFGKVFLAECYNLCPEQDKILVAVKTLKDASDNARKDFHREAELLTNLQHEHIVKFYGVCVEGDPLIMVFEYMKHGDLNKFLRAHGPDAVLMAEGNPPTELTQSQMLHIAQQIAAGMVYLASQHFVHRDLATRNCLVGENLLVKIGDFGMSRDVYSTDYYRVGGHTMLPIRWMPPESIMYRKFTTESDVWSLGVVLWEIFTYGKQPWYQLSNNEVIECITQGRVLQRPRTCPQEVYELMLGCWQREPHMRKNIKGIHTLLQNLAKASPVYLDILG
Test [17] concerns the target Vascular endothelial growth factor receptor 2 (Homo sapiens) (UniProt P35968). As to the kind of experiment: Inhibition of VGFR2 at 10 uM.
The nature of test [18]: Inhibition of p38 assessed as rate of ATF-2 phosphorylation by immunosorbent non-radioactive enzyme assay. The essentials: as §1

pIC50: −log10 of the molar value. Calls of active or inactive are those of the source. The rule behind the calls is not given here.

One may read the inhibition as the percentage by which the read-out fell short of the control. As usually defined, the pIC50 is −log10 of the IC50, conventionally taken in molar units.

Tyrosine-protein kinase receptor UFO (Homo sapiens), sequence (P30530 whole entry): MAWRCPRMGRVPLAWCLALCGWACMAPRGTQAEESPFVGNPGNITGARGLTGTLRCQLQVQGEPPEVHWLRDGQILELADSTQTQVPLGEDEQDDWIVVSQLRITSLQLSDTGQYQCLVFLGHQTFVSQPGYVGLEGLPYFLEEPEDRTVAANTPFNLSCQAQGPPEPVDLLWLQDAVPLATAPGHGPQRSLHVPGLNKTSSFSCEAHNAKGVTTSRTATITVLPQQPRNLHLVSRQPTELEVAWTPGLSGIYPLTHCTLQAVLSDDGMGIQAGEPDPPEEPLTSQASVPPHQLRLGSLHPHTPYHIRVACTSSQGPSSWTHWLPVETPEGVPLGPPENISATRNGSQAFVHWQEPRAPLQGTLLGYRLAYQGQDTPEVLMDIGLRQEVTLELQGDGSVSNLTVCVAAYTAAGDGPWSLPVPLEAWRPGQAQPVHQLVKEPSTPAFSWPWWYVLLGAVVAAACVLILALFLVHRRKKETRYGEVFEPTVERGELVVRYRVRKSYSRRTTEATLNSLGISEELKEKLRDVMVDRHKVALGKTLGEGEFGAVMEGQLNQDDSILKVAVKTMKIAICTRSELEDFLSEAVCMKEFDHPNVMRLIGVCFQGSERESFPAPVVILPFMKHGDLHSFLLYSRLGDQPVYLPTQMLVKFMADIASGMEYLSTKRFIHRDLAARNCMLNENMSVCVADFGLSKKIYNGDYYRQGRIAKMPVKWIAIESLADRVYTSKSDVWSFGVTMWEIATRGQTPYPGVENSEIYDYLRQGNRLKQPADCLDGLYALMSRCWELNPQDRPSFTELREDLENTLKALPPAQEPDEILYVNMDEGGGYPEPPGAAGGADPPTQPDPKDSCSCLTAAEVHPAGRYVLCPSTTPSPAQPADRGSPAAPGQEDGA

Regarding `O=C1Cc2ccccc2Cc2ccc(Nc3ccc(F)cc3F)cc21`, in test [1], the inhibition is 44%.
Same read-out and setting: the same measure for `O=C1Cc2ccccc2Oc2ccc(Nc3ccccc3)cc21`: 25%; for `O=C1Cc2ccccc2Cc2c(Nc3ccc(F)cc3F)cccc21`: 6%; for `O=C1Cc2ccccc2Oc2c(Nc3ccc(F)cc3F)cccc21`: 12%.
With `O=C1Cc2ccccc2Cc2cc(NCc3ccccc3)ccc21`, in [1], the inhibition turned out to be 9%. In addition, the inhibition result in test [2], in test [3], in test [4], in test [5], in test [6] and in test [7] was “inactive” in each case. Also, the inhibition result in test [8], in test [9], in [10], in [11], in test [12] and in [13] was “inactive” throughout. The inhibition result in [14], in [15], in [16] and in test [17] was “inactive” in each case.
`Nc1cc(F)ccc1Nc1ccc2c(c1)C(=O)Cc1ccccc1O2`: the inhibition in test [1] stood at 46%.
Consider `O=C1Cc2cc(Nc3ccccc3)ccc2Cc2ccccc21`, for which the inhibition in [1] amounted to 47%. In addition, the inhibition entry in test [2], in test [3], in test [4], in [5], in test [6] and in test [7] was “inactive” each time. For the same compound, the inhibition result in test [8], in test [9], in [10], in test [11], in test [12] and in test [13] was “inactive” each time. The inhibition result in test [14], in [15], in [16] and in [17] was “inactive” throughout.
Take `Nc1ccc(Nc2ccc3c(c2)Cc2ccccc2CC3=O)cc1`: the inhibition in test [1] stood at 15%. Besides, the inhibition result in test [2], in [3], in [4], in test [5], in [6] and in test [7] was “inactive” in each case. The inhibition entry in test [8], in test [9], in test [10], in test [11], in test [12] and in test [13] was “inactive” in each case. Besides, the inhibition result in test [14], in test [15], in [16] and in test [17] was “inactive” each time.
Take `Nc1ccccc1Nc1ccc2c(c1)Oc1ccccc1NC2=O`: the negative logarithm of the IC50 (pIC50) in test [18] was 5.57. The inhibition entry in [2], in [3], in test [4], in [5], in test [6] and in test [7] was “inactive” each time. Further, the inhibition result in test [8], in test [9], in [10], in test [11], in test [12] and in [13] was “inactive” throughout. Further, the inhibition result in test [14], in test [15], in test [16] and in [17] was “inactive” each time.
For the compound `O=C1Cc2ccccc2Cc2c(Nc3ccccc3)cccc21`, the inhibition in [1] was 47%.
`O=C1Cc2ccccc2Cc2cc(-c3ccccc3)ccc21`: the inhibition in test [1] turned out to be 43%. Also, the inhibition entry in test [2], in test [3], in [4], in test [5], in test [6] and in test [7] was “inactive” throughout. The inhibition entry in test [8], in [9], in test [10], in test [11], in test [12] and in test [13] was “inactive” throughout. Further, the inhibition entry in test [14], in test [15], in test [16] and in test [17] was “inactive” in each case.
Turning to `Nc1ccccc1Nc1ccc2c(c1)C(=O)Cc1ccccc1O2`, the inhibition in test [1] came out at 36%.
Still for that read-out and setting: in the case of `Nc1ccccc1Nc1cccc2c1Oc1ccccc1CC2=O` it was 37%.
Same read-out and setting: in the case of `O=C1Cc2ccccc2Oc2c(Nc3ccccc3)cccc21` it was 32%.
